According to ChEMBL document CHEMBL1140872, “Discovery of a potent and selective inhibitor for human carbonyl reductase 1 from propionate scanning applied to the macrolide zearalenone” (Bioorg Med Chem, 2009):

Legend:
[1] = biological target: T1, Serine/threonine-protein kinase 3 (Homo sapiens) (UniProt Q13188); test: Binding affinity to human recombinant STK3 expressed in Escherichia coli assessed as thermal shift by differential scanning fluorimetry
T1 sequence (whole entry): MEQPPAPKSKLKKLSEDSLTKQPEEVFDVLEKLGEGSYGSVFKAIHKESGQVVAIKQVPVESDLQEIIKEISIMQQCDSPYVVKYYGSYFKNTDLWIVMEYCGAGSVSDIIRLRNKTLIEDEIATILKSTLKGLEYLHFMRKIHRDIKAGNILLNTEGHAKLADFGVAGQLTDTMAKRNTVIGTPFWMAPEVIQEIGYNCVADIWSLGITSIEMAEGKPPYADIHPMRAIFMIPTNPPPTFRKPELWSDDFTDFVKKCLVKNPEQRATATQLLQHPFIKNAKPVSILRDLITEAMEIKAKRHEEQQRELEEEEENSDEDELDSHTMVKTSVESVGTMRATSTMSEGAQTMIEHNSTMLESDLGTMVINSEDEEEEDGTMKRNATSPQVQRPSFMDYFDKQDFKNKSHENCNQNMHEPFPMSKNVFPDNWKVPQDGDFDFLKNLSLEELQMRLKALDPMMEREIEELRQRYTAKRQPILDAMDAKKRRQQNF
In short: (§1)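 Thermal-shift (DSF) binding assay with purified recombinant catalytic domains or proteins carrying an N- or C-terminal His6 tag or GST fusion. Purity was >95% by SDS/PAGE and identity was confirmed by MS. Protein was at 2 µM final in 10 mM HEPES pH 7.5 and 150 mM NaCl. Tm shift is reported, with 2 °C as the threshold for binding.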

[2] = biological target: Tyrosine-protein kinase Fes/Fps (Homo sapiens) (UniProt P07332); test: Binding affinity to human recombinant FES expressed in Escherichia coli assessed as thermal shift by differential scanning fluorimetry; in short: as §1
[3] = biological target: T2, Mitogen-activated protein kinase kinase kinase 5 (Homo sapiens) (UniProt Q99683); test: Binding affinity to human recombinant MAP3K5 expressed in Escherichia coli assessed as thermal shift by differential scanning fluorimetry; in short: as §1
T2 sequence (whole entry): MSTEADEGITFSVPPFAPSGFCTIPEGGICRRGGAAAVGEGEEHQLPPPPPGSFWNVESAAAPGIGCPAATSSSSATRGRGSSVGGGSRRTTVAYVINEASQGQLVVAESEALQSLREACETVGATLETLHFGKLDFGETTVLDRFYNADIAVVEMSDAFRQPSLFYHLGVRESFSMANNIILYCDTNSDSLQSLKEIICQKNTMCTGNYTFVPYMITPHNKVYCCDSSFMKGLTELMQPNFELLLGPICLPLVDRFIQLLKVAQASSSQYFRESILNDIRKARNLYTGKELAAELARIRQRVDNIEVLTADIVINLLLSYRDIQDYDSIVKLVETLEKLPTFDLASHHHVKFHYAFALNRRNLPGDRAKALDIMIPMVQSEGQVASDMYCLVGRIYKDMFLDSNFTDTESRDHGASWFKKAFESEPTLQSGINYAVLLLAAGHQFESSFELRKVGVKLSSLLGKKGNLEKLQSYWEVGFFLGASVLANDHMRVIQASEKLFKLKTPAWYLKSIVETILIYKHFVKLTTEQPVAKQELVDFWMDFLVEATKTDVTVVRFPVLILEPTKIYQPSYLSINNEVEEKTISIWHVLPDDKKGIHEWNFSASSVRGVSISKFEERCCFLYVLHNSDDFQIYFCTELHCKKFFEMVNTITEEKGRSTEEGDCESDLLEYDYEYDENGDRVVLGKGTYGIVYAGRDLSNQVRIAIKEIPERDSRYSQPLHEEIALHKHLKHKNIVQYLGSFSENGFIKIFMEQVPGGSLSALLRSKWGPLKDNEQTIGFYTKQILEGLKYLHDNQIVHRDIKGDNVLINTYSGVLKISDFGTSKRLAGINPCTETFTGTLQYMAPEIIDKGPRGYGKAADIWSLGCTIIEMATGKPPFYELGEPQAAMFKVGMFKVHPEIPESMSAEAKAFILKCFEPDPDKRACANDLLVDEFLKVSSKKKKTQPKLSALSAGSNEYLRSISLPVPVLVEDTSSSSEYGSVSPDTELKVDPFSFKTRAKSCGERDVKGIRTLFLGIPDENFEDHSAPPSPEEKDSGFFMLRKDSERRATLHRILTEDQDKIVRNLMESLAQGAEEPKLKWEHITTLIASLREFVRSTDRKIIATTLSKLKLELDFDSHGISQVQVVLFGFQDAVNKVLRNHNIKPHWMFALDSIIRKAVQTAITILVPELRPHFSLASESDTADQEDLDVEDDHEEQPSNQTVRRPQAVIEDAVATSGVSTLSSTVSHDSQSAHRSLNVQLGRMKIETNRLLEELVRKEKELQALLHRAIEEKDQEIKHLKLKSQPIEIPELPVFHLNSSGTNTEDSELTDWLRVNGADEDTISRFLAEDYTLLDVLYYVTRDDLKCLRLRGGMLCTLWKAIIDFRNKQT

[4] = biological target: Serine/threonine-protein kinase pim-3 (Homo sapiens) (UniProt Q86V86); test: Binding affinity to human recombinant PIM3 expressed in Escherichia coli assessed as thermal shift by differential scanning fluorimetry; in short: as §1
[5] = biological target: T3, Dual specificity mitogen-activated protein kinase kinase 6 (Homo sapiens) (UniProt P52564); test: Binding affinity to human recombinant MAP2K6 expressed in Escherichia coli assessed as thermal shift by differential scanning fluorimetry; in short: as §1
T3 sequence (whole entry): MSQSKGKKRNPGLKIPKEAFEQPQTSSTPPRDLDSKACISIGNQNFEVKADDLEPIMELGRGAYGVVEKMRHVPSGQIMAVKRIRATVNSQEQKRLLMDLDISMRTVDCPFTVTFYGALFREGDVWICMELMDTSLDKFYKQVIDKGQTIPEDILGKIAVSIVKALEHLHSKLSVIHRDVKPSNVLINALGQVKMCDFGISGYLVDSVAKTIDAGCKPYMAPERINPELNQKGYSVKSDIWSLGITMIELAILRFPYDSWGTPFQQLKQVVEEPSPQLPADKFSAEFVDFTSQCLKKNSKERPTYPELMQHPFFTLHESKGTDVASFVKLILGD

Measured: Tm

Tyrosine-protein kinase Fes/Fps (Homo sapiens), sequence (P07332 whole entry): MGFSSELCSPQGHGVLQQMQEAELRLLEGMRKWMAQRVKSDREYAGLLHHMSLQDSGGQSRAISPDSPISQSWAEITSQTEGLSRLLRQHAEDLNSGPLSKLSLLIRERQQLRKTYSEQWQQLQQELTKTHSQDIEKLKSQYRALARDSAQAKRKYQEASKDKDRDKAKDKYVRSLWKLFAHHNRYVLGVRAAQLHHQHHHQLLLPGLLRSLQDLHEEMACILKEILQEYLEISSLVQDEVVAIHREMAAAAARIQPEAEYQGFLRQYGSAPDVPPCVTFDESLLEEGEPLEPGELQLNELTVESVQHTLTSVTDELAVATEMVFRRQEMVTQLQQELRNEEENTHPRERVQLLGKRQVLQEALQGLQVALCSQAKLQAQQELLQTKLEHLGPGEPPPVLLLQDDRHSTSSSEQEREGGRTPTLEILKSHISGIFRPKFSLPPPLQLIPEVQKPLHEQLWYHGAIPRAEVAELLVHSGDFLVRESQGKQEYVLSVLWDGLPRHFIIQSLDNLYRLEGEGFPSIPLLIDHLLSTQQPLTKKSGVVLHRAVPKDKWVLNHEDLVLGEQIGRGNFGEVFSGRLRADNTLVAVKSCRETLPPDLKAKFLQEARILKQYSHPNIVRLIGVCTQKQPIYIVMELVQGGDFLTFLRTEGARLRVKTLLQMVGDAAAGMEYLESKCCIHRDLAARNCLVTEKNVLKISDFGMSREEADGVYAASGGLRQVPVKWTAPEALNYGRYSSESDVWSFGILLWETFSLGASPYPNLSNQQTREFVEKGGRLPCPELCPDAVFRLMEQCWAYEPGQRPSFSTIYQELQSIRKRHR

C[C@H]1CCCC(=O)CCC/C=C/c2cc(O)cc(O)c2C(=O)O1
< 2 °C: all assays above

COc1cc(O)c2c(c1)/C=C/CC[C@H](C)C(=O)CCC[C@H](C)OC2=O
< 2 °C: all assays above

COc1cc2c(c(OC)c1)C(=O)O[C@@H](C)CCC[C@@H](O)[C@@H](C)CC/C=C/2
< 2 °C: all assays above

C[C@H]1CCCC(=O)[C@@H](C)CC/C=C/c2cc(O)cc(O)c2C(=O)O1
< 2 °C: all assays above

COc1cc2c(c(OC)c1)C(=O)O[C@@H](C)CCCC(=O)[C@@H](C)CC/C=C/2
< 2 °C: all assays above

COC1=C2C[C@@H](C)C[C@H](OC)[C@H](O)[C@@H](C)/C=C(\C)[C@H](OC(N)=O)[C@@H](OC)/C=C\C=C(/C)C(=O)NC(=CC1=O)C2=O
< 2 °C: all assays above

C[C@@H]1C[C@H]2O[C@@H]2/C=C\C=C\C(=O)Cc2c(Cl)c(O)cc(O)c2C(=O)O1 [RADICICOL]
< 2 °C: all assays above
